Laboratory results: ChEMBL document CHEMBL1156261, “Evaluation of substituted N,N'-diarylsulfonamides as activators of the tumor cell specific M2 isoform of pyruvate kinase” (J Med Chem, 2010)
Activity calls are given as the source filed them.

Tests used:
Pyruvate kinase PKM [1] = target: T1, Pyruvate kinase PKM (Homo sapiens, UniProt P14618); assay: Activation of PKM1 assessed as ATP product formation by luminescent pyruvate kinase-luciferase coupled assay
In short: (§1)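 Luciferase-coupled ATP production assay run as for PKM2: imidazole pH 7.2 buffer with KCl, MgCl2, Tween 20 and BSA, 0.1 mM ADP, 0.5 mM PEP, 1 h at r.t., Kinase-Glo luminescence. Enzyme final concentrations were PKM1 1 nM, PKL 0.1 nM, PKR 0.1 nM. % activation normalized to DMSO (neutral) and no-enzyme controls.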
Target sequence in this assay (P14618 2-531 limits assumed): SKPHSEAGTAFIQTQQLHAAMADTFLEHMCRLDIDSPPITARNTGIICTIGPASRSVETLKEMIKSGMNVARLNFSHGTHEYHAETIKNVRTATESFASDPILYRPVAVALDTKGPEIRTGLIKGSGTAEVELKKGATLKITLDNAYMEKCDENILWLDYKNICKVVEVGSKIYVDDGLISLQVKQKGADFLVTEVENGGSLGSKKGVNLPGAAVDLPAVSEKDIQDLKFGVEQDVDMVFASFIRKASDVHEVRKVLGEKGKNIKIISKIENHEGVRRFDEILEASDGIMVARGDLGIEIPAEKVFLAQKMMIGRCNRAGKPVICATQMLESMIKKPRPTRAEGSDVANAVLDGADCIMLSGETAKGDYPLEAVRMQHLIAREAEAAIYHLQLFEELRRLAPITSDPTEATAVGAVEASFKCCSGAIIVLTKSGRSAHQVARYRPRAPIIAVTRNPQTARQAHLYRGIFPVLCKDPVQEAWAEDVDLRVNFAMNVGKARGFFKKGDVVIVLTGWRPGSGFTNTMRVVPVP

Pyruvate kinase PKM [2] = target: T1, Pyruvate kinase PKM; assay: Activation of PKM2 assessed as ATP product formation by luminescent pyruvate kinase-luciferase coupled assay
In short: (§2)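 Recombinant human PKM2 (0.1 nM final) in 50 mM imidazole pH 7.2, 50 mM KCl, 7 mM MgCl2, 0.01% Tween 20, 0.05% BSA; 0.1 mM ADP, 0.5 mM PEP; 1 h at r.t., then Kinase-Glo luciferase read of ATP formed. Activation % = (c−n)/(n−i)×100 against DMSO and no-enzyme controls; 100% ≈ 2-fold over basal signal. Max response taken at 57 μM; three separate experiments.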
Target sequence in this assay (P14618 whole entry): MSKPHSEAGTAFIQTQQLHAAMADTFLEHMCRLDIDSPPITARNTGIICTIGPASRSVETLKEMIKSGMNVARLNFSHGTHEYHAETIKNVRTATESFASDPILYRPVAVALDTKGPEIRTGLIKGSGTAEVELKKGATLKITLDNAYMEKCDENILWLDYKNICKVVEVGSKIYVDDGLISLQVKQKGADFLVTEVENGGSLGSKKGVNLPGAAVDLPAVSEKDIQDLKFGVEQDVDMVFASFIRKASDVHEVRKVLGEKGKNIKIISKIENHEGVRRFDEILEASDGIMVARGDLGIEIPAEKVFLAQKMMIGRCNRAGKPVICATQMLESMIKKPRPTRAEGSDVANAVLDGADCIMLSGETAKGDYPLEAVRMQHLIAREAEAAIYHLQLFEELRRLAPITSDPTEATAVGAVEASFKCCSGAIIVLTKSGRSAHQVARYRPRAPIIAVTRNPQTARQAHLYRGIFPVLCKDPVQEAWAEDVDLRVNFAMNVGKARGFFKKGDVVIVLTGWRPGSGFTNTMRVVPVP

Pyruvate kinase PKM [3] = target: T1, Pyruvate kinase PKM; assay: Activation of PKM2 assessed as ATP product formation at 57 uM by luminescent pyruvate kinase-luciferase coupled assay relative to fructose-1,6-bis-phosphate; in short: as §2
Target sequence in this assay (P14618 2-531 limits assumed): as the sequence (P14618 2-531 limits assumed) above

[4] = target: Pyruvate kinase PKLR (Homo sapiens) (UniProt P30613); assay: Activation of PKL assessed as pyruvate formation by fluorescent pyruvate kinase-lactate dehydrogenase coupled assay relative to control; parameters: concentration or dose not given beside the values
Sequence of Pyruvate kinase PKLR (Homo sapiens) (P30613 whole entry, looked up): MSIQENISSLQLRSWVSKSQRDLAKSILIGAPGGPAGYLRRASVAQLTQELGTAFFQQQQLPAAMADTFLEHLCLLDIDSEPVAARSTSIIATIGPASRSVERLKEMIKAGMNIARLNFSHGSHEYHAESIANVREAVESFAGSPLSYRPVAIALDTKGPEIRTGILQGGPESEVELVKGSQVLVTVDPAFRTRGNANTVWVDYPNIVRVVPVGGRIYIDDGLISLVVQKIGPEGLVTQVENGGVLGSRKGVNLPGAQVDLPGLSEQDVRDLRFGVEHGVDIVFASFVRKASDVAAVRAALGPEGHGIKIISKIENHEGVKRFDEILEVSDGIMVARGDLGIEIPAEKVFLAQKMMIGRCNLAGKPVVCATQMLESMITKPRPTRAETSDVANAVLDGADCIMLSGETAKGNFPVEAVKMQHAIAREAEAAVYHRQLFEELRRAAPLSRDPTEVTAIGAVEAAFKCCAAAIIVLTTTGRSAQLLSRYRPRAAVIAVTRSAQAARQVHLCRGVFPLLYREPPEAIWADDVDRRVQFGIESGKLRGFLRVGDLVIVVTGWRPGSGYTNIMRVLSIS

[5] = target: Pyruvate kinase PKLR (Homo sapiens) (UniProt P30613); assay: Activation of PKR assessed as ATP product formation by luminescent pyruvate kinase-luciferase coupled assay relative to control; parameters: concentration or dose not given beside the values; in short: as §1
[6] = target: Pyruvate kinase PKLR (Homo sapiens) (UniProt P30613); assay: Activation of PKR assessed as pyruvate formation by fluorescent pyruvate kinase-lactate dehydrogenase coupled assay relative to control; parameters: concentration or dose not given beside the values
[7] = target: Pyruvate kinase PKLR (Homo sapiens) (UniProt P30613); assay: Activation of PKL assessed as ATP product formation by luminescent pyruvate kinase-luciferase coupled assay relative to control; parameters: concentration or dose not given beside the values; in short: as §1
Pyruvate kinase PKM [8] = target: T1, Pyruvate kinase PKM; assay: Activation of PKM1 assessed as pyruvate formation by fluorescent pyruvate kinase-lactate dehydrogenase coupled assay
Target sequence in this assay (P14618 2-531 limits assumed): as the sequence (P14618 2-531 limits assumed) above

SMILES | Activity (Pyruvate kinase PKM [1]) | AC50 (Pyruvate kinase PKM [2]; read-out: AC50) [µM] | Activity (Pyruvate kinase PKM [3]) | Activity [4] [%] | Activity [5] [%] | Activity [6] [%] | Activity [7] [%] | Activity (Pyruvate kinase PKM [8]) | AC50 (Pyruvate kinase PKM [2])
O=S(=O)(NCC1CN(S(=O)(=O)c2ccc3c(c2)OCCO3)C1)c1c(F)cccc1F | inactive | 4.47 | 93.3% | < 30 | < 30 | < 30 | < 30 | inactive | –
O=S(=O)(NC1CCN(S(=O)(=O)c2ccc3c(c2)OCCO3)C1)c1c(F)cccc1F (stereo not drawn) | inactive | > 15 | 82.4% | < 30 | < 30 | < 30 | < 30 | inactive | –
O=S(=O)(NCCNS(=O)(=O)c1c(F)cccc1F)c1ccc2c(c1)OCCO2 | inactive | > 15 | 60.3% | < 30 | < 30 | < 30 | < 30 | inactive | –
O=S(=O)(N[C@H]1CC[C@@H](NS(=O)(=O)c2c(F)cccc2F)CC1)c1ccc2c(c1)OCCO2 | inactive | > 35 | 60.7% | < 30 | < 30 | < 30 | < 30 | inactive | –
O=S(=O)(c1ccc2c(c1)OCCO2)N1CCN(S(=O)(=O)c2cccc[n+]2[O-])CC1 | inactive | > 10 | 81.5% | < 30 | < 30 | < 30 | < 30 | inactive | –
O=S(=O)(NCC1CN(S(=O)(=O)c2c(F)cccc2F)C1)c1ccc2c(c1)OCCO2 | inactive | 3.05 | 108% | < 30 | < 30 | < 30 | < 30 | inactive | –
O=S(=O)(N[C@H]1CC[C@H](NS(=O)(=O)c2c(F)cccc2F)CC1)c1ccc2c(c1)OCCO2 | inactive | – | 90.8% | < 30 | < 30 | < 30 | < 30 | inactive | –
O=S(=O)(NC1CCN(S(=O)(=O)c2ccc3c(c2)OCCO3)CC1)c1c(F)cccc1F | inactive | 3.69 | 101% | < 30 | < 30 | < 30 | < 30 | inactive | –
O=C(c1c(F)cccc1F)N1CCN(S(=O)(=O)c2ccc3c(c2)OCCO3)CC1 | inactive | – | inactive | < 30 | < 30 | < 30 | < 30 | inactive | Not Active
O=S(=O)(c1ccc2c(c1)OCCO2)N1CCN(S(=O)(=O)c2ccccc2F)CC1 | inactive | – | 114% | < 30 | < 30 | < 30 | < 30 | inactive | –
O=S(=O)(c1c(F)cccc1F)N1CCN(S(=O)(=O)c2c(F)cccc2F)CC1 | inactive | – | 74.3% | < 30 | < 30 | < 30 | < 30 | inactive | –
O=S(=O)(c1ccc2c(c1)OCCO2)N1CCN(S(=O)(=O)c2ccccn2)CC1 | inactive | – | 103% | < 30 | < 30 | < 30 | < 30 | inactive | –
O=S(=O)(NC1CCN(S(=O)(=O)c2c(F)cccc2F)CC1)c1ccc2c(c1)OCCO2 | inactive | 9 | – | < 30 | < 30 | < 30 | < 30 | inactive | –
N#Cc1ccc(S(=O)(=O)N2CCN(S(=O)(=O)c3ccc4c(c3)OCCO4)CC2)cc1 | inactive | – | 44.1% | < 30 | < 30 | < 30 | < 30 | inactive | –
O=C1CN(S(=O)(=O)c2ccc3c(c2)OCCO3)CCN1S(=O)(=O)c1c(F)cccc1F | inactive | – | 96.9% | < 30 | < 30 | < 30 | < 30 | inactive | –
O=S(=O)(c1ccccc1)N1CCN(S(=O)(=O)c2ccc3c(c2)OCCO3)CC1 | inactive | – | 108% | < 30 | < 30 | < 30 | < 30 | inactive | –

SMILES | Activity (Pyruvate kinase PKM [1]) | AC50 (Pyruvate kinase PKM [2]; read-out: AC50) [µM] | Activity (Pyruvate kinase PKM [3]) | Activity [4] [%] | Activity [5] [%] | Activity [6] [%] | Activity [7] [%] | Activity (Pyruvate kinase PKM [8]) | AC50 (Pyruvate kinase PKM [2])
C[C@H]1CN(S(=O)(=O)c2ccc3c(c2)OCCO3)CCN1S(=O)(=O)c1c(F)cccc1F | inactive | 9.18 | 108% | < 30 | < 30 | < 30 | < 30 | inactive | –
O=S(=O)(NC1CCN(S(=O)(=O)c2c(F)cccc2F)C1)c1ccc2c(c1)OCCO2 (stereo not drawn) | inactive | > 10 | 83.7% | < 30 | < 30 | < 30 | < 30 | inactive | –
O=S(=O)(c1ccc2c(c1)OCCCO2)N1CCN(S(=O)(=O)c2c(F)cccc2F)CC1 | inactive | – | 100% | < 30 | < 30 | < 30 | < 30 | inactive | –
O=C(c1ccc2c(c1)OCCO2)N1CCN(S(=O)(=O)c2c(F)cccc2F)CC1 | inactive | – | inactive | < 30 | < 30 | < 30 | < 30 | inactive | Not Active
CC1(C)CCc2cc(S(=O)(=O)N3CCN(S(=O)(=O)c4c(F)cccc4F)CC3)ccc2O1 | inactive | – | 119% | < 30 | < 30 | < 30 | < 30 | inactive | –
O=S(=O)(c1ccc2c(c1)OCCO2)N1CCN(S(=O)(=O)c2ccc3c(c2)OCCO3)CC1 | inactive | – | 89.7% | < 30 | < 30 | < 30 | < 30 | inactive | –
O=S(=O)(NCCCCNS(=O)(=O)c1c(F)cccc1F)c1ccc2c(c1)OCCO2 | inactive | – | 113% | < 30 | < 30 | < 30 | < 30 | inactive | –
COc1cc(F)c(S(=O)(=O)N2CCN(S(=O)(=O)c3ccc4c(c3)OCCO4)CC2)c(F)c1 | inactive | – | 91.8% | < 30 | < 30 | < 30 | < 30 | inactive | –
O=S(=O)(c1c(F)cccc1F)C1CCN(S(=O)(=O)c2ccc3c(c2)OCCO3)CC1 | inactive | – | 104% | < 30 | < 30 | < 30 | < 30 | inactive | –
O=S(=O)(c1cccc(F)c1)N1CCN(S(=O)(=O)c2ccc3c(c2)OCCO3)CC1 | inactive | – | 107% | < 30 | < 30 | < 30 | < 30 | inactive | –
O=S(=O)(NCCCCCCNS(=O)(=O)c1c(F)cccc1F)c1ccc2c(c1)OCCO2 | inactive | – | 110% | < 30 | < 30 | < 30 | < 30 | inactive | –
O=S(=O)(NCCCNS(=O)(=O)c1c(F)cccc1F)c1ccc2c(c1)OCCO2 | inactive | – | 106% | < 30 | < 30 | < 30 | < 30 | inactive | –
O=S(=O)(c1ccc2c(c1)OCCO2)N1CCN(S(=O)(=O)c2ccc(F)cc2F)CC1 | inactive | – | 113% | < 30 | < 30 | < 30 | < 30 | inactive | –
O=S(=O)(c1ccc2c(c1)OCCO2)N1CCN(S(=O)(=O)c2cc(F)c(F)cc2F)CC1 | inactive | – | 105% | < 30 | < 30 | < 30 | < 30 | inactive | –
C[C@@H]1CN(S(=O)(=O)c2c(F)cccc2F)CCN1S(=O)(=O)c1ccc2c(c1)OCCO2 | inactive | – | 98.8% | < 30 | < 30 | < 30 | < 30 | inactive | –
